For assay [1], the system named is A-375. The assay can be described thus: Antiproliferative activity against human A375 cells after 48 hrs by sulforhodamine B assay. The conditions noted are these: A-375, 48 h. The format is functional, cell-based.
Assay [2] is described as follows: Antiproliferative activity against human WM164 cells after 48 hrs by sulforhodamine B assay. As to conditions: WM164, 48 h. The format is functional, cell-based.
Assay [3] relates to LNCaP. As to the kind of experiment: Antiproliferative activity against human LNCAP cells after 96 hrs by sulforhodamine B assay. The format is functional, cell-based. In general terms: The SRB assay estimates cell density from bound dye.
Assay [4] concerns PC-3. As to the kind of experiment: Antiproliferative activity against human PC3 cells after 96 hrs by sulforhodamine B assay. The format is functional, cell-based. As to conditions: PC-3, 96 h.
For assay [5], the system named is DU-145. The assay can be described thus: Antiproliferative activity against human DU145 cells after 96 hrs by sulforhodamine B assay. Format: functional, cell-based. The conditions noted are these: DU-145, 96 h.
Assay [6] concerns PPC-1. The assay can be described thus: Antiproliferative activity against human PPC1 cells after 96 hrs by sulforhodamine B assay. As to conditions: PPC-1, 96 h. Format: functional, cell-based.
For assay [7], the species on record is Bos taurus. The assay can be described thus: Inhibition of bovine brain tubulin polymerization after 15 mins by spectrophotometric analysis. The gist of the method: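 Bovine brain tubulin (>97% pure, 0.4 mg per assay) mixed with compound at 5, 10 or 20 µM, with 5% DMSO as vehicle control. Buffer: 80 mM PIPES, 2.0 mM MgCl2, 0.5 mM EGTA, 1 mM GTP, pH 6.9. Polymerization followed at 37 °C as absorbance at 340 nm, read every minute for 15 min.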

For assay [8], the system named is PC-3. As to the kind of experiment: Antiproliferative activity against human PC3 cells by sulforhodamine B assay. Format: functional, cell-based. The gist of the method:
(§1)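 Prostate cancer cells grown in RPMI 1640 with 10% FBS at 37 °C, 5% CO2. Cells (1000–5000/well, by growth rate) were exposed to a range of concentrations for 96 h, in three to five replicates. Growth was read by SRB: TCA fixation, 0.4% SRB stain, absorbance at 540 nm.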

Assay [9] has as its system PC-3. The assay can be described thus: Antiproliferative activity against human paclitaxel-resistant PC3 cells by sulforhodamine B assay. Format: functional, cell-based. The gist of the method:
as §1

Assay [10] relates to DU-145. The assay can be described thus: Antiproliferative activity against human paclitaxel-resistant DU145 cells by sulforhodamine B assay. The format is functional, cell-based. The gist of the method:
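Prostate cancer cells grown in RPMI 1640 with 10% FBS at 37 °C, 5% CO2. Seeded at 1000–5000 cells/well depending on growth rate and exposed to a concentration series for 96 h, in three to five replicates. Cells fixed with 10% TCA and stained with 0.4% SRB, absorbance read at 540 nm.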

pIC50: −log10 of the molar value.

As a reminder, the pIC50 is the negative decadic logarithm of the IC50, by convention in mol/L. With `COc1cc(C(=O)c2cc3ccc(Cl)cc3[nH]2)cc(OC)c1OC`, the pIC50 in assay [1], in assay [2], in assay [3], in assay [4], in assay [5] and in assay [6] was less than 5.00 each time. Also, in [7], the inhibition entry was “Dose-dependent effect”.

Regarding `COc1ccc2[nH]c(C(=O)c3cc(OC)c(OC)c(OC)c3)cc2c1`, the negative-log IC50 (pIC50) was 7.52 in assay [1]; 7.40 in [2]; 7.30 in assay [3]; 7.40 in assay [4]; 7.10 in assay [5]; 7.30 in assay [6]. In assay [7], the inhibition result was “Dose-dependent effect”.

As for `COc1cc(C(=O)c2c[nH]c(-c3ccc4[nH]c(C(=O)c5cc(OC)c(OC)c(OC)c5)cc4c3)n2)cc(OC)c1OC`, the pIC50 was 5.74 in [1]; 5.77 in assay [2]; 5.97 in assay [3]; 5.58 in assay [4]; 5.23 in assay [5]; 5.34 in [6]. The inhibition result in [7] was “Dose-dependent effect”.

For `COc1cc(C(=O)c2cc3ccc(Cl)cc3n2Cc2ccccc2)cc(OC)c1OC`, the negative-log IC50 (pIC50) in assay [1], in assay [2], in assay [3], in [4], in [5] and in assay [6] was less than 5.00 throughout. The inhibition result in assay [7] was “Dose-dependent effect”.

Consider `COc1cc(C(=O)c2c[nH]c(-c3ccc(C)cc3)n2)cc(OC)c1O`, for which the pIC50 in [1] is 6.96; in assay [2], 6.92; in assay [3], 6.89; in assay [4] it was 6.89; in assay [5], 6.77; in [6] it was 6.96. The inhibition result in assay [7] is “Dose-dependent effect”.

With `COc1cc(C(=O)c2cc3ccc(F)cc3[nH]2)cc(OC)c1OC`, the pIC50 in assay [1], in assay [2], in assay [3], in assay [4], in assay [5] and in [6] was less than 5.00 throughout. Further, the inhibition entry in [7] is “Dose-dependent effect”.

As to `COc1ccc2cc(C(=O)c3cc(OC)c(OC)c(OC)c3)[nH]c2c1`, the pIC50 in assay [1], in assay [2], in assay [3], in assay [4], in assay [5] and in [6] was less than 5.00 each time. For the same compound, in [7], the inhibition entry was “Dose-dependent effect”.

Regarding `COc1cc(C(=O)c2cc3cc(Cl)ccc3[nH]2)cc(OC)c1OC`, the negative logarithm of the IC50 (pIC50) in assay [1] was 5.83; in [2] it was 5.67; in [3] it was less than 5.00; in [4] it was less than 5.00; in assay [5], less than 5.00; in assay [6], less than 5.00. Also, in assay [7], the inhibition result is “Dose-dependent effect”.

As for `COc1ccc(-c2nc(C(=O)c3ccc(F)cc3)cn2C)cc1`, the pIC50 in assay [1], in assay [2], in [3], in assay [4], in assay [5] and in assay [6] was less than 5.00 in each case. In assay [7], the inhibition entry is “Dose-dependent effect”.

With `COc1cc(C(=O)c2c[nH]c(-c3ccc(Cl)cc3)n2)cc(OC)c1O`, the negative-log IC50 (pIC50) in [1] is 6.17; in assay [2] it was 6.30; in assay [3], 6.26; in [4], 6.52; in [5], 6.00; in assay [6] it was 6.24. Besides, in assay [7], the inhibition entry is “Dose-dependent effect”.

Take `COc1cc(C(=O)c2nc3ccccc3o2)cc(OC)c1OC`: the pIC50 in [1], in assay [2], in assay [3], in [4], in assay [5] and in assay [6] was less than 5.00 in each case. The inhibition entry in assay [7] was “Dose-dependent effect”.

As for `COc1cc(C(O)(c2nc3ccccc3s2)c2nc3ccccc3s2)cc(OC)c1OC`, the pIC50 in assay [1], in assay [2], in assay [3], in assay [4], in [5] and in assay [6] was less than 5.00 each time. For the same compound, the inhibition result in [7] is “Dose-dependent effect”.

In the case of `COc1ccc2cc(C(=O)c3cc(OC)c(OC)c(OC)c3)n(S(=O)(=O)c3ccccc3)c2c1`, the pIC50 in assay [1] is 5.09; in [2], less than 5.00; in assay [3], less than 5.00; in assay [4] it was 5.58; in assay [5], less than 5.00; in [6], 5.98. Further, in assay [7], the inhibition entry was “Dose-dependent effect”.

On to `COc1cc(C(=O)c2cc3ccc(F)cc3n2C)cc(OC)c1OC`, for which the pIC50 in assay [1] was 5.23; in assay [2] it was 5.12; in assay [3] it was 5.98; in assay [4], less than 5.00; in [5], less than 5.00; in assay [6], 5.08. For the same compound, in assay [7], the inhibition entry was “Dose-dependent effect”.

As for `COc1cc(C(=O)c2cc3ccc(Cl)cc3n2C)cc(OC)c1OC`, the pIC50 in assay [1] is 5.18; in assay [2], 5.09; in [3], 5.98; in assay [4], 5.42; in assay [5], less than 5.00; in assay [6], 5.36. Besides, the inhibition result in [7] is “Dose-dependent effect”.

As to `COc1cc(C(=O)c2nc3ccccc3[nH]2)cc(OC)c1OC`, the pIC50 in assay [1], in [2], in assay [3], in assay [4], in assay [5] and in assay [6] was less than 5.00 each time. Moreover, the inhibition entry in assay [7] was “Dose-dependent effect”.

For `COc1cc(C(=O)c2cc3cc(F)ccc3[nH]2)cc(OC)c1OC`, the pIC50 in assay [1] was 5.66; in assay [2], 5.65; in [3], 5.06; in assay [4] it was 5.04; in [5] it was 5.47; in assay [6], 6.00. Further, the inhibition entry in [7] is “Dose-dependent effect”.

For `COc1cc(C(=O)c2nc3ccccc3s2)cc(OC)c1OC`, the pIC50 in assay [1], in assay [2], in [3], in [4], in assay [5] and in assay [6] was less than 5.00 throughout. Further, the inhibition result in [7] is “Dose-dependent effect”.

Turning to `COc1cc(C(=O)c2cc3ccc(C)cc3[nH]2)cc(OC)c1OC`, the pIC50 in assay [1], in assay [2], in assay [3], in assay [4], in assay [5] and in [6] was less than 5.00 throughout. In addition, in assay [7], the inhibition entry was “Dose-dependent effect”.

Regarding `COc1cc(C(=O)c2cc3ccc(F)cc3n2S(=O)(=O)c2ccccc2)cc(OC)c1OC`, the pIC50 in [1], in assay [2], in [3], in [4], in assay [5] and in assay [6] was less than 5.00 each time. Further, the inhibition entry in [7] is “Dose-dependent effect”.

Turning to `COc1cc(C(=O)c2cn(Cc3ccccc3)c(-c3ccc(C)cc3)n2)cc(OC)c1OC`, the pIC50 in assay [1] is 5.97; in [2], 5.93; in assay [3], 6.17; in assay [4], 6.33; in assay [5], 5.82; in assay [6] it was 6.11. In addition, the inhibition result in assay [7] is “Dose-dependent effect”.

For the compound `COc1ccc(S(=O)(=O)n2cc(C(=O)c3ccc(F)cc3)nc2-c2ccc(N(C)C)cc2)cc1`, the pIC50 in assay [1] is 7.00; in assay [2], 7.00; in assay [3], 7.15; in [4], 7.40; in [5], 6.89; in assay [6], 7.22. Also, the inhibition entry in assay [7] was “Dose-dependent effect”.

`CC(=O)O[C@H]1C(=O)[C@@]2(C)[C@H]([C@H](OC(=O)c3ccccc3)[C@]3(O)C[C@H](OC(=O)[C@H](O)[C@@H](NC(=O)c4ccccc4)c4ccccc4)C(C)=C1C3(C)C)[C@]1(OC(C)=O)CO[C@@H]1C[C@@H]2O` [PACLITAXEL]: the pIC50 is 9.37 in assay [8], 6.73 in assay [9] and less than 5.52 in [10].
